Results reported in ChEMBL document CHEMBL1641580, “Identification of 3-phenylaminoquinolinium and 3-phenylaminopyridinium salts as new agents against opportunistic fungal pathogens” (Bioorg Med Chem, 2011).
Activity calls are given as the source filed them. No cut-off for these calls is given here.

How the values were obtained:
Aspergillus fumigatus [1] = assay: Antifungal activity against Aspergillus fumigatus ATCC 90906 at 20 ug/mL by microscopy; format: functional, organism-based
Summary of the method: (§1)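 Modified NCCLS microdilution. Samples in DMSO serially diluted in saline and tested in duplicate against inocula standardized to 0.5 McFarland. Broths: C. albicans SDB or RPMI 1640; C. neoformans SDB; A. fumigatus YM broth. Highest final concentration 20 µg/mL. MIC read visually as the lowest concentration with no detectable growth (for Alamar Blue wells, no blue-to-pink change).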

Cryptococcus neoformans [2] = assay: Antifungal activity against Cryptococcus neoformans ATCC 90113 at 20 ug/mL by microscopy; format: functional, organism-based; summary of the method: as §1
Cryptococcus neoformans [3] = assay: Fungicidal activity against Cryptococcus neoformans ATCC 90113 at 20 ug/mL; format: functional, organism-based
Candida albicans [4] = assay: Antifungal activity against Candida albicans ATCC 90028 at 20 ug/mL by microscopy; format: functional, organism-based; summary of the method: as §1
Candida albicans [5] = assay: Fungicidal activity against Candida albicans ATCC 90028 at 20 ug/mL; format: functional, organism-based
Cryptococcus neoformans [6] = assay: Antifungal activity against Cryptococcus neoformans ATCC 90113 assessed as inhibition of fungal growth at 20 ug/mL by alamar blue assay; format: functional, organism-based
Summary of the method: (§2)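 Broth microdilution modified from NCCLS. DMSO stocks serially diluted in saline and plated in duplicate. Inoculum set by 0.5 McFarland standard. Media: C. albicans in SDB or RPMI 1640; C. neoformans in SDB; A. fumigatus in RPMI-1640 + 5% Alamar Blue. Highest final concentration 20 µg/mL. Plates read before and after incubation by fluorescence 544ex/590em (A. fumigatus) or OD 630 nm. IC50 from percent growth vs concentration.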

Aspergillus fumigatus [7] = assay: Antifungal activity against Aspergillus fumigatus ATCC 90906 assessed as inhibition of fungal growth at 20 ug/mL by alamar blue assay; format: functional, organism-based; summary of the method: as §2
Candida albicans [8] = assay: Antifungal activity against Candida albicans ATCC 90028 assessed as inhibition of fungal growth at 20 ug/mL by alamar blue assay; format: functional, organism-based; summary of the method: as §2
Vero = assay: Cytotoxicity against african green monkey Vero cells at 20 ug/mL after 48 hrs by neutral red assay; format: cell-based; conditions: chlorocebus sabaeus
Summary of the method: (§3)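 Vero kidney fibroblasts seeded at 25,000 cells/well and grown 24 h, then exposed to samples up to 20 µg/ml for 48 h. Viable cells measured by neutral red assay. IC50 taken from growth-inhibition vs concentration curves. DMSO served as vehicle control.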

Aspergillus fumigatus [9] = assay: Fungicidal activity against Aspergillus fumigatus ATCC 90906 at 20 ug/mL; format: functional, organism-based
Cryptococcus neoformans [10] = assay: Antifungal activity against Cryptococcus neoformans ATCC 90113 by microscopy; format: functional
Summary of the method: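 Modified NCCLS microdilution. Samples in DMSO serially diluted in saline and tested in duplicate against inocula standardized to 0.5 McFarland. Highest final concentration 20 µg/mL. MIC read visually as the lowest concentration with no detectable growth (for Alamar Blue wells, no blue-to-pink change).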

[11] = Cytotoxicity against african green monkey Vero cells after 48 hrs by neutral red assay; format: cell-based; conditions: chlorocebus sabaeus, read-out: TC50; summary of the method: as §3
Cryptococcus neoformans [12] = assay: Antifungal activity against Cryptococcus neoformans ATCC 90113 assessed as inhibition of fungal growth by alamar blue assay; format: functional, organism-based; summary of the method: as §2
Cryptococcus neoformans [13] = assay: Fungicidal activity against Cryptococcus neoformans ATCC 90113; format: functional
Candida albicans [14] = assay: Antifungal activity against Candida albicans ATCC 90028 by microscopy; format: functional; summary of the method: as §1
Candida albicans [15] = assay: Antifungal activity against Candida albicans ATCC 90028 assessed as inhibition of fungal growth by alamar blue assay; format: functional, organism-based; summary of the method: as §2
Candida albicans [16] = assay: Fungicidal activity against Candida albicans ATCC 90028; format: functional
Aspergillus fumigatus [17] = assay: Antifungal activity against Aspergillus fumigatus ATCC 90906 assessed as inhibition of fungal growth by alamar blue assay; format: functional, organism-based; conditions: Aspergillus fumigatus, ATCC 90906; read-out: IC50; summary of the method: as §2
Aspergillus fumigatus [18] = assay: Antifungal activity against Aspergillus fumigatus ATCC 90906 by microscopy; format: functional; summary of the method: as §1
Aspergillus fumigatus [19] = assay: Fungicidal activity against Aspergillus fumigatus ATCC 90906; format: functional

| SMILES | Activity (Aspergillus fumigatus [1]) | Activity (Cryptococcus neoformans [2]) | Activity (Cryptococcus neoformans [3]) | Activity (Candida albicans [4]) | Activity (Candida albicans [5]) | inhibition (Cryptococcus neoformans [6]) | inhibition (Aspergillus fumigatus [7]) | inhibition (Candida albicans [8]) | Activity (Vero) | Activity (Aspergillus fumigatus [9]) | MIC (Cryptococcus neoformans [10]) [µg/mL] | CC50 at 48 h [11] [µg/mL] | IC50 (Cryptococcus neoformans [12]) [µg/mL] | MFC (Cryptococcus neoformans [13]) [µg/mL] | MIC (Candida albicans [14]) [µg/mL] | IC50 (Candida albicans [15]) [µg/mL] | MFC (Candida albicans [16]) [µg/mL] | IC50 (Aspergillus fumigatus [17]) [µg/mL] | MIC (Aspergillus fumigatus [18]) [µg/mL] | MFC (Aspergillus fumigatus [19]) [µg/mL] |
| --- | --- | --- | --- | --- | --- | --- | --- | --- | --- | --- | --- | --- | --- | --- | --- | --- | --- | --- | --- | --- |
| C[n+]1cc(Nc2ccccc2)cc2ccccc21.[I-] | inactive | inactive | inactive | inactive | inactive | inactive | inactive | inactive | Non-toxic | inactive | – | – | – | – | – | – | – | – | – | – |
| C[n+]1cc(Nc2ccccc2Cl)cc2ccccc21.[I-] | inactive | inactive | inactive | inactive | inactive | inactive | inactive | inactive | Non-toxic | inactive | – | – | – | – | – | – | – | – | – | – |
| C[n+]1cccc(N(CCCCCC2CCCCC2)c2ccccc2C#N)c1.[I-] | – | – | – | – | – | – | inactive | – | – | – | 10 | > 10 | 6.6 | 20 | – | – | – | – | – | – |
| C[n+]1cccc(N(CCCCCC2CCCCC2)c2cccc(C#N)c2)c1.[I-] | – | – | – | inactive | inactive | – | inactive | inactive | – | – | 5 | > 10 | 3.5 | 5 | – | – | – | – | – | – |
| C[n+]1cccc(N(CCCCCC2CCCCC2)c2ccc(F)cc2)c1.[I-] | inactive | – | – | inactive | inactive | – | inactive | inactive | – | inactive | 2.5 | > 10 | 1.4 | 2.5 | 20 | 9.6 | – | – | – | – |
| COc1cccc(N(CCCCCC2CCCCC2)c2ccc[n+](C)c2)c1.[I-] | – | – | – | – | – | – | inactive | – | – | – | 5 | > 10 | 3.6 | 5 | 20 | 8.9 | > 20 | – | – | – |
| C[n+]1cccc(Nc2ccccc2)c1.[I-] | – | – | – | – | – | – | – | – | Non-toxic | – | – | – | – | – | – | – | – | – | – | – |
| C[n+]1cc(Nc2ccc(Cl)cc2)cc2ccccc21.[I-] | inactive | inactive | inactive | inactive | inactive | inactive | inactive | inactive | Non-toxic | inactive | – | – | – | – | – | – | – | – | – | – |
| C[n+]1cccc(N(CCCCCC2CCCCC2)c2ccc(C#N)cc2)c1.[I-] | – | – | – | – | – | – | inactive | – | – | – | 5 | > 10 | 2.6 | 5 | 20 | 19 | > 20 | – | – | – |
| C[n+]1cc(Nc2cccc(Cl)c2)cc2ccccc21.[I-] | inactive | inactive | inactive | inactive | inactive | inactive | inactive | inactive | Non-toxic | inactive | – | – | – | – | – | – | – | – | – | – |
| C[n+]1cccc(N(CCCCCC2CCCCC2)c2ccccc2)c1.[I-] | inactive | – | – | inactive | inactive | – | – | inactive | – | inactive | 2.5 | > 10 | 1.5 | 2.5 | 20 | 8.3 | – | 19.7 | – | – |
| C[n+]1cc(N(CCCCCC2CCCCC2)c2ccc(Cl)cc2)cc2ccccc21.[I-] | – | – | – | – | – | – | – | – | – | – | 0.6 | 10 | 0.4 | 2.5 | 1.3 | 0.5 | 5 | 0.8 | 1.3 | 10 |
| Clc1cccc(Nc2cc3ccccc3[n+](CCCCCC3CCCCC3)c2)c1.[I-] | – | – | – | – | – | – | – | – | – | – | 3.1 | > 10 | 2 | 50 | 6.3 | 2 | 13 | 3.5 | 6.3 | > 20 |
| COc1ccccc1N(CCCCCC1CCCCC1)c1ccc[n+](C)c1.[I-] | – | – | – | – | – | – | inactive | – | – | – | 5 | – | 3 | 5 | 10 | 5 | 10 | – | – | – |
| Cc1ccc(N(CCCCCC2CCCCC2)c2ccc[n+](C)c2)cc1.[I-] | – | – | – | – | – | – | – | – | – | – | 2.5 | > 10 | 1.5 | 5 | 2.5 | 1.5 | 10 | 1.5 | 5 | 5 |
| C[n+]1cccc(N(CCCCCC2CCCCC2)c2ccccc2C(F)(F)F)c1.[I-] | – | – | – | – | – | – | inactive | – | – | – | 5 | – | 2.3 | 5 | 5 | 2.6 | 5 | – | – | – |
| COc1ccc(N(CCCCCC2CCCCC2)c2ccc[n+](C)c2)cc1.[I-] | – | – | – | – | – | – | inactive | – | – | – | 2.5 | > 10 | 1.4 | 2.5 | 10 | 5.1 | 20 | – | – | – |
| Clc1ccc(Nc2cc3ccccc3[n+](CCCCCc3ccccc3)c2)cc1.[I-] | – | – | – | – | – | – | – | – | – | – | 6.3 | > 25 | 4 | 12.5 | > 20 | 15 | > 20 | 10 | > 20 | > 20 |
